From ChEMBL document CHEMBL3421573, “Synthesis of new ent-labdane diterpene derivatives from andrographolide and evaluation on cytotoxic activities” (Bioorg Med Chem Lett, 2015)
pIC50: −log10 of the molar value.

How the values were obtained:
Type in all cases: functional, cell-based
MCF7 = test: Cytotoxicity against human MCF7 cells after 48 hrs by MTT assay; conditions: for pIC50: Homo sapiens, MCF7, 48 h, read-out: IC50
Procedure, shortened: (§1)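 Samples dissolved in DMSO (0.1%); cis-platin included as positive control. IC50 taken as the drug concentration giving 50% growth inhibition, in µM.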

[1] = Cytotoxicity against human NP14 cells after 48 hrs by MTT assay; conditions: NP14, 48 h; procedure, shortened: as §1
[2] = Cytotoxicity against human NTUB1 cells after 48 hrs by MTT assay; conditions: NTUB1, 48 h; procedure, shortened: as §1
MDA-MB-231 = test: Cytotoxicity against human MDA-MB-231 cells after 48 hrs by MTT assay; conditions: for pIC50: Homo sapiens, MDA-MB-231, 48 h, read-out: IC50; procedure, shortened: as §1

SMILES	pIC50 (MCF7)	pIC50 [1]	pIC50 [2]	pIC50 (MDA-MB-231)	IC50 (MCF7; mcf7)	IC50 (MDA-MB-231; mda-mb-231)
C=C1CC[C@@H]2[C@](C)(CO)[C@H](O)CC[C@@]2(C)[C@@H]1CCc1ccoc1	4.10	4.27	4.40	< 4.00	–	–
C=C1CC[C@@H]2[C@](C)(COC(=O)CC)[C@H](OC(=O)CC)CC[C@@]2(C)[C@@H]1CCc1ccoc1	< 4.00	4.03	4.37	4.39	–	–
C=C1CC[C@@H]2[C@](C)(COC(=O)C(Cl)Cl)[C@H](OC(=O)C(Cl)Cl)CC[C@@]2(C)[C@@H]1CCc1ccoc1	4.64	5.35	4.95	5.58	–	–
C=C1CC[C@@H]2[C@](C)(COC(=O)COc3ccccc3)[C@H](O)CC[C@@]2(C)[C@@H]1CCc1ccoc1	4.43	4.73	< 4.00	4.46	–	–
C=C1CC[C@@H]2[C@](C)(COC(=O)c3ccc([N+](=O)[O-])cc3)[C@H](O)CC[C@@]2(C)[C@@H]1CCc1ccoc1	4.21	4.09	4.62	4.43	–	–
C=C1CC[C@@H]2[C@](C)(COC(=O)c3ccc([N+](=O)[O-])cc3)[C@H](OC(=O)c3ccc([N+](=O)[O-])cc3)CC[C@@]2(C)[C@@H]1CCc1ccoc1	< 4.00	< 4.00	< 4.00	< 4.00	–	–
C=C1CC[C@@H]2[C@](C)(COC(=O)c3ccc(OC)cc3)[C@H](O)CC[C@@]2(C)[C@@H]1CCc1ccoc1	4.60	4.39	4.58	4.54	–	–
C[C@]1(CO)[C@H]2CCC(=O)[C@@H](CCc3ccoc3)[C@]2(C)CC[C@H]1O	< 4.00	< 4.00	< 4.00	4.25	–	–
C=C1[C@H](O)C[C@@H]2[C@](C)(COC(=O)CC)[C@H](OC(=O)CC)CC[C@@]2(C)[C@@H]1CCc1ccoc1	4.36	4.56	4.53	4.39	–	–
C=C1CC[C@H]2[C@@](C)(CCC(=O)[C@@]2(C)CO)[C@@H]1CCc1ccoc1	4.06	4.36	4.20	4.15	–	–
C=C1CC[C@@H]2[C@](C)(CO)[C@H](O)CC[C@@]2(C)[C@@H]1CC(O)C1=CCOC1=O (some centres undefined)	4.11	4.31	4.83	4.56	–	–
C=C1CC[C@@H]2[C@](C)(CO)[C@H](O)CC[C@@]2(C)[C@@H]1CC(O)c1ccoc1 (some centres undefined)	< 4.00	< 4.00	< 4.00	< 4.00	–	–
C=C1CC[C@@H]2[C@](C)(COC(=O)CC)[C@H](OC(=O)CC)CC[C@@]2(C)[C@@H]1CC(OC(=O)CC)c1ccoc1 (some centres undefined)	< 4.00	4.37	4.05	< 4.00	–	–
C=C1CC[C@@H]2[C@](C)(COC(c3ccccc3)(c3ccccc3)c3ccccc3)[C@H](OC(C)=O)CC[C@@]2(C)[C@@H]1CC(OC(C)=O)C1=CCOC1=O (some centres undefined)	5.19	4.84	5.07	5.20	–	–
C=C1CC[C@@H]2[C@](C)(CO)[C@H](O)CC[C@@]2(C)[C@@H]1C/C=C1/C(=O)OC[C@H]1O [ANDROGRAPHOLIDE]	4.51	4.67	4.49	4.78	–	–
C=C1CC[C@@H]2[C@](C)(CO)[C@H](O)CC[C@@]2(C)[C@@H]1CCC1=CCOC1=O [DEOXYANDROGRAPHOLIDE]	–	< 4.00	< 4.00	–	Not Active	Not Active
